# A selection: hits, their analogues and other compounds. The true share with any hit is near 2.2%.
# PfM18AAP inh = PfM18AAP enzyme inhibition. hit rate 1.2% among 290,000. AID 1822. recombinant PfM18AAP, H-Glu-NHMec fluorogenic cleavage. inhibition, % at 7.35 µM;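 active = inhibition above the campaign mean inhibition over all tested compounds plus 3 SD, cut at about 28% in these data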;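 also: 0% = plate median of test compound wells and 100% = 2 mM ZnCl2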
# Neddyl block = blocks human cullin neddylation | TR-FRET cullin neddylation, biochemical | AID 651699 | inhibition, % at 25 µM | hit rate 0.58% among 360,000; in the data active = inhibition above about 36%
# Target sequence (P61081 whole entry, looked up): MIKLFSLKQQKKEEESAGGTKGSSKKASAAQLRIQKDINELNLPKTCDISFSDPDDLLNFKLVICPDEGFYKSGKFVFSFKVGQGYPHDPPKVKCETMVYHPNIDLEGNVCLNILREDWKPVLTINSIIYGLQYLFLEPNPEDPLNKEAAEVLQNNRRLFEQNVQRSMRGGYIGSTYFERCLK
# Target sequence (Q13564 whole entry, looked up): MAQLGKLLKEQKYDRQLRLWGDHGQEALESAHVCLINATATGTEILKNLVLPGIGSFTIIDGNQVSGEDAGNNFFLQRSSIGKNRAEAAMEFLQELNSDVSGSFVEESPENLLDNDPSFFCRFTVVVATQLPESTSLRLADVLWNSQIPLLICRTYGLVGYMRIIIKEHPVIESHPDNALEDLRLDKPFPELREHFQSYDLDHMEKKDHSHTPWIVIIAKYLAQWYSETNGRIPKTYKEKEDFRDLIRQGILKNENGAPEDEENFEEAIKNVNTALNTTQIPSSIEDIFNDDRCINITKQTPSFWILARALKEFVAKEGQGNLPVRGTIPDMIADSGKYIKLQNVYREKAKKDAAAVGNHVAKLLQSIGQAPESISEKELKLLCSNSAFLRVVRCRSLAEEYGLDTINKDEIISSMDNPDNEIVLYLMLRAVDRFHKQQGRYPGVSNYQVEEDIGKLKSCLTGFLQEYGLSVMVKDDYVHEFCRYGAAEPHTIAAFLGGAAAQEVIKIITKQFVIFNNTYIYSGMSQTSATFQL
# HKDC1 inh = HKDC1 (human) hexokinase inhibition. AID 493160. hit rate 0.16% among 340,000. Q2TB90. recombinant HKDC1, G6PDH/diaphorase resazurin coupled fluorescence. inhibition, % at 20 µM;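 active = inhibition above about 35% when tested at 20 µM, limit read from the data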;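 also: plate controls were DMSO wells with enzyme for no effect and DMSO wells lacking enzyme for full effect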
#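 Material: recombinant HKDC1 hexokinase; Amount: HKDC1 at 5 µg/mL; Medium: Tris pH 8.0 buffer with MgCl2, Tween-20, BSA, BME; Schedule: 90 min reaction incubation at room temperature, dark; Technique: coupled resazurin fluorescence, excitation 525 nm, emission 613 nm.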
# PfG6PD inh = PfG6PD (Plasmodium falciparum) enzyme inhibition; PfGluPho enzyme, NADPH resazurin-diaphorase fluorescence; inhibition, % at 20 µM; hit rate 0.78% among 350,000; AID 504690;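 active = inhibition reaching at least a set limit at 20 µM in the primary screen, cut at about 59% in these data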;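 also: 0% = DMSO wells with substrate and 100% = DMSO wells lacking glucose-6-phosphate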
# PfGluPho conf = confirmation of Plasmodium falciparum G6PD inhibitors; AID 504753; inhibition, % at 20 µM; hit rate 34% among 2,400; shares compounds with PfG6PD inh; recombinant PfGluPho, NADPH-diaphorase-resazurin fluorescence;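 active = inhibition of at least 50% at 20 µM in any single replicate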;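 also: 0% = DMSO with substrate and 100% = DMSO lacking glucose-6-phosphate substrate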
# Diaphorase 10uM = inhibits diaphorase or oxidizes, flagging false PfG6PD hits | inhibition, % at 20 µM | hit rate 39% among 820 | AID 504862 | diaphorase-coupled resazurin reduction, fluorescence, NADPH 10 uM | shares compounds with PfG6PD inh;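 active = average inhibition reaching 50% or more with the compound at 20 µM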;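 also: resorufin red fluorescence formed as diaphorase reduces resazurin using NADPH; 0% = DMSO with enzyme and 100% = DMSO without enzyme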
# Diaphorase 30uM = counter-screen for P. falciparum G6PD inhibitors: diaphorase inhibitors, oxidizers. shares compounds with PfG6PD inh. Diaphorase/resazurin coupled assay, resorufin fluorescence, 30 uM NADPH. inhibition, % at 20 µM. hit rate 29% among 820. AID 504863;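 active = inhibition averaging 50% or more, tested at 20 µM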;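 also: 0% = DMSO with enzyme and 100% = DMSO wells lacking diaphorase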
# Numbers without * were called inactive; / = no result shown.
SMILES,PfM18AAP inh,Neddyl block,HKDC1 inh,PfG6PD inh,PfGluPho conf,others
N#CC1=C2SCN(Cc3ccco3)CN2C(=O)CC1c1c(F)cccc1Cl (stereo not given),18.9,7.7,2.8,65.7*,21.7,
N#C/C(=C/c1ccc(N2CCOCC2)o1)c1ccc(Br)cc1,0.7,-87.8,2.4,80.3*,28.1,
O=c1[nH]c(=O)c2[nH]c(=S)[nH]c2[nH]1,/,11.6,5.3,65.9*,27.9,
CC(=O)Nc1ccc2sn(-c3ccccc3)c(=O)c2c1,/,-8.0,/,126.2*,105.4*,Diaphorase 10uM=-12.4;Diaphorase 30uM=11.4
COc1cccc(C2CC(=O)N3CN(c4cccc(Cl)c4C)CSC3=C2C#N)c1OC (stereo not given),15.2,-14.4,9.2,85.7*,19.1,
Cc1ccc(S(=O)(=O)c2nnn3c2nc(N2CCCCC2)c2ccccc23)cc1,-6.0,-20.1,-5.4,72.2*,24.9,
CCOC(=O)C1CCN(C(=O)c2ccc(NS(=O)(=O)c3ccc4[nH]c(=O)[nH]c4c3)cc2)CC1,/,-19.9,-3.4,1.4,/,
[N-]=[N+]=NC[C@H](c1ccccc1)N1CCN(Cc2ccccc2)CCC1=O,11.1,-5.7,-4.9,-8.8,/,
Fc1ccc2c(c1)c1n[nH]c(=S)nc1n2CCc1ccccc1,2.8,-31.7,1.1,33.4,/,
COc1ccc(-c2cc(N)n(S(=O)(=O)Cc3ccccc3)n2)c(OC)c1,-0.6,-6.9,-1.9,34.8,/,
N#CC1=C(N)Oc2c(O)cc3ccccc3c2C1c1ccsc1 (stereo not given),8.4,8.0,-2.0,91.8*,68.9*,Diaphorase 10uM=63.8*;Diaphorase 30uM=49.8
COC(=O)C1CCN(C(=O)/C(C)=C\c2ccccc2)CC1,8.5,7.7,-7.7,10.0,/,
CCc1ccccc1N1CSC2=C(C#N)C(c3cc(OC)c(OC)cc3OC)CC(=O)N2C1 (stereo not given),37.3*,-19.2,10.3,67.5*,25.8,
Cn1ncc(Br)c1C(=O)N/N=C/c1cccc(OC2CSC2)c1,1.1,-8.9,13.5,115.1*,90.6*,Diaphorase 10uM=91.4*;Diaphorase 30uM=81.0*
Cc1c(C)n(-c2ccc(Cl)cc2)c2ncnc(N)c12,6.0,12.1,-3.7,10.9,/,
COc1ccc(CC(=O)NC2CCS(=O)(=O)C2)cc1 (stereo not given),/,7.3,-8.0,25.0,/,
Cc1ccc(-c2cc(C(=O)N3CCN(c4ncccn4)CC3)c3cc(Br)ccc3n2)o1,6.2,-155.7,2.5,61.6*,-10.8,
COc1ccc2nc(C)cc(SCC(=O)N/N=C/c3ccccc3)c2c1,18.0,7.9,-6.3,59.0,11.5,
COc1ccc2[nH]c3c(c(=O)c2c1)CCCC3,/,29.7,/,/,/,
CC(=O)Nc1cccc(NC(=O)c2ccc3[nH]c(C)c(C)c3c2)c1,-0.4,23.4,-2.6,77.9*,32.4,
COc1cc(C2c3c(c(C)c(C)oc3=O)Oc3c(C)c(C)oc(=O)c32)ccc1OS(=O)(=O)c1ccc(C)cc1,/,-8.2,-0.8,-5.3,/,
CCC(C)c1ccccc1OCCn1ccnc1 (stereo not given),0.3,0.9,1.7,70.0*,56.1*,Diaphorase 10uM=35.3;Diaphorase 30uM=31.4
COc1ccc(/C=N/Nc2nonc2N)cc1OC,5.3,-12.0,-3.0,-7.9,/,
CC(=O)c1c(C)[nH]c(C2=NNC(=NC(C)(C)C)SC2)c1C,6.5,-5.0,-14.6,7.9,/,
O=C(C1CCN(S(=O)(=O)c2ccccc2F)CC1)N1CCCC1,/,8.9,-5.6,-3.5,/,
SMILES,PfM18AAP inh,Neddyl block,HKDC1 inh,PfG6PD inh,PfGluPho conf,others
CC1CCc2[nH]c3ccc(C(=O)N(C)CC(=O)Nc4ccccc4Cl)cc3c2C1 (stereo not given),/,28.8,-3.3,59.8*,23.6,
CCOc1cccc(CNc2ccc(O)cc2)c1OCc1ccc(Cl)cc1,19.5,-17.7,18.8,69.7*,-0.5,
C#CCOCCOCCOCCNc1nc(N2CCN(C(=O)CCCCCCCCCCNC(=O)[C@H](CCCCN)n3cc(CCO)nn3)CC2)nc(N2CCN(C(=O)CCCCCCCCCCNC(=O)[C@H](CCCCN)n3cc(C[C@@H](C)CC)nn3)CC2)n1,/,/,2.8,77.0*,11.8,
COC(=O)CCCC1=CC2=CC(=O)C(C)(OC(=O)c3cccs3)C(=O)C2=CN1CCc1ccccn1 (stereo not given),/,-24.8,21.1,70.2*,22.9,
O=C(CCN1C(=O)c2ccccc2C1=O)Nc1ccccc1C(F)(F)F,5.6,4.2,-0.1,-11.9,/,
Cc1cc(=O)c2c(o1)C(=O)c1occc1C2=O,/,-50.2,22.9,85.7*,53.2*,Diaphorase 10uM=64.5*;Diaphorase 30uM=62.2*
COc1cccc(CN2CC(C(=O)NCc3ccc(C)o3)CCC2=O)c1 (stereo not given),-13.5,-2.5,-0.4,8.0,/,
Cc1cc(=O)[nH]c2ccc(S(=O)(=O)NC3CCCCC3)cc12,4.3,-10.5,5.3,-16.1,/,
CCc1ccc(N2CC(C(=O)OCC(=O)Nc3ccc(C#N)cc3)CC2=O)cc1 (stereo not given),/,10.7,-3.4,0.4,/,
O=C(NCCC1=CCCCC1)c1ccc([N+](=O)[O-])cc1,-11.1,-43.2,2.6,-8.2,/,
N#Cc1ccc(CN2CCN(C(=O)CNS(=O)(=O)c3ccc4c(c3)OCCCO4)CC2)cc1,/,-18.5,-1.7,-22.9,/,
CCOc1ccc(C(C)=O)cc1COC(=O)c1ccccc1C(=O)N(C)Cc1ccccc1,/,12.2,-6.0,-4.5,/,
CC(C)(C)C#CCn1c(/C=[N+](\[O-])C2CCCCC2)nc2ccccc21,-9.5,10.8,-6.3,3.6,/,
Cc1cc(C)c(S(=O)(=O)Nc2ncn[nH]2)c(C)c1,20.0,1.8,-8.4,5.9,/,
O=C(Cn1ccc(=O)[nH]c1=O)c1ccc([N+](=O)[O-])o1,/,-143.8,/,59.3*,33.5,
COc1ccc(OC)c(-c2c3c([nH]c(=S)c2C#N)CCCC3)c1,19.8,-63.7,1.8,61.2*,26.5,
Fc1cccc(Nc2ncnc3c2cnn3-c2ccccc2)c1,/,/,0.7,69.5*,12.7,
c1ccc(Cc2nnc3n2N=C(c2ccccc2)CS3)cc1,2.5,-6.0,-1.4,61.2*,21.9,
O=C(CCC(=O)N1CCN(S(=O)(=O)c2ccc([N+](=O)[O-])cc2)CC1)N1CCOCC1,/,-44.1,0.6,-3.3,/,
O=C(O)C(c1ccccc1)N1C(=O)c2ccccc2C1=O (stereo not given),-0.3,-0.9,-5.0,-8.4,/,
O=C(CSc1nnc(-c2ccncc2)o1)Nc1cc(Cl)ccc1C(=O)O,/,0.9,-0.6,59.6*,28.2,
Oc1ccc(NCc2ccccc2OCc2ccccc2F)cc1,7.2,-16.3,20.1,76.2*,42.5,
NC(=O)c1c(NC(=O)CCCn2cnc([N+](=O)[O-])n2)sc2c1CCCC2,17.8,-28.0,-12.5,75.8*,42.3,
COc1cc(/C=C2\CC/C(=C\c3cc(OC)c(OC)c(OC)c3)C2=O)cc(OC)c1OC,-17.7,3.4,-5.4,6.8,/,
COc1ccc([N+](=O)[O-])cc1/C=N/NC(=O)CNC(=O)c1cccc(F)c1,4.5,-23.0,-11.1,70.0*,22.0,
COc1ccc(C2Nc3cccc4cccc(c34)N2)cc1,4.0,-7.2,7.7,69.4*,36.8,
O=C(Nc1ncccn1)c1cc([N+](=O)[O-])cc([N+](=O)[O-])c1,-13.9,-34.0,-2.4,1.6,/,

# From PubChem
